# CHRM4 agonist: agonists of human muscarinic M4 receptor (CHRM4). CHO-K1 hM4/Gqi5, Fluo-8 calcium fluorescence; vehicle 0%, full acetylcholine response 100%. hit rate 0.14% among 360,000. P08173. activation, % at 3 µM;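 active = activation above the run mean over all test wells plus 3 SD, cut at about 32% in these data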;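 note: peak over basal fluorescence ratio per well then scaled between controls; 0% = DMSO wells and 100% = acetylcholine at EC100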
# CHRM4 antagonist: antagonists of human muscarinic M4 receptor (CHRM4); P08173; CHO-hM4 cells, ACh EC80, Fluo-8 calcium fluorescence; hit rate 0.73% among 360,000; AID 624125; inhibition, % at 3 µM;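 active = inhibition above its plate's cutoff, the mean inhibition of sample wells plus 3 SD, cut at about 27% in these data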;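 note: 0% = acetylcholine EC80 with DMSO and 100% = DMSO without agonist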
# CHRM4 PAM: potentiates acetylcholine response at human M4 receptor | P08173 | CHO-K1 hM4/Gqi5, Fluo-8 calcium fluorescence, ACh EC20; 0% = ACh EC20, 100% = maximal ACh | activation, % at 3 µM | hit rate 0.4% among 360,000;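 active = activation above its plate's cutoff, the mean activation of sample wells plus 3 SD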
# M5 ag: agonists of human muscarinic M5 receptor (CHRM5). P08912. CHO-K1 hM5 cells, Fluo-8 calcium fluorescence; 0% DMSO wells, 100% maximal acetylcholine response. activation, % at 3 µM. hit rate 0.19% among 360,000. AID 624037;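 active = activation above the run's mean over test compounds plus 3 SD, cut at about 23% in these data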;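 note: signal is peak over basal fluorescence ratio across the kinetic read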
# Target sequence (P08912 whole entry, looked up): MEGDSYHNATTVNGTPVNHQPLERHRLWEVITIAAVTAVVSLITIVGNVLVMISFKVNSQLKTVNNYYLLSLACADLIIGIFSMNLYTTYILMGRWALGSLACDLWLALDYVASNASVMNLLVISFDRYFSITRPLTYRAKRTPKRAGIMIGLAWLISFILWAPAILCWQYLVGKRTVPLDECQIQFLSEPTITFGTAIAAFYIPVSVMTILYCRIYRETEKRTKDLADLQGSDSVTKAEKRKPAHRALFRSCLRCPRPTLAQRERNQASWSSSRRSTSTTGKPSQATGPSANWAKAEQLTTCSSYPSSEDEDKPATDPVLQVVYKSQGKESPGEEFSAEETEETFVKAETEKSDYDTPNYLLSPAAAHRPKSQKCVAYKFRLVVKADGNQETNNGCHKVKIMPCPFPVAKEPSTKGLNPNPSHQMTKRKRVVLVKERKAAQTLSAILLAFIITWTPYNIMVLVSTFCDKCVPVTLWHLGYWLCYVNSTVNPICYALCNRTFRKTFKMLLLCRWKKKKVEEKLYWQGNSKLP
# M5 PAM: positive allosteric modulators of human muscarinic M5 receptor; CHO-K1 hM5, Fluo-8 calcium, ACh EC20 PAM; 0% = ACh EC20, 100% = ACh EC100; AID 624038; P08912; activation, % at 3 µM; hit rate 0.3% among 360,000;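 active = activation above the run cutoff, the mean activation of all test compounds plus 3 SD, cut at about 18% in these data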
#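 Test system: CHO-K1 hM5 cells / Doses: single-point, 3 µM nominal / Times: Post-acetylcholine fluorescence recording 140 s / Technique: Fluo-8 calcium fluorescence / Measure: Max/basal fluorescence ratio as % of EC20–EC100 ACh window / Benchmarks: low control EC20 acetylcholine (0%), high control EC100 acetylcholine (100%) / Replicates: one well per compound, no replicates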
# CHRM5 antagonist: CHRM5 antagonism in calcium assay | P08912 | CHO-hM5 cells, Fluo-8 calcium fluorescence, ACh EC80 | inhibition, % at 3 µM | hit rate 0.59% among 360,000 | AID 624040;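 active = inhibition above a per-plate cutoff, the mean of that plate's test compounds plus 3 SD, cut at about 27% in these data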;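 note: 0% = acetylcholine EC80 with DMSO and 100% = DMSO without agonist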
# Numbers without * were called inactive. In the library only some 1.8% were active in any assay of this set; here they are far more common.
SMILES,CHRM4 agonist,CHRM4 antagonist,CHRM4 PAM,M5 ag,M5 PAM,CHRM5 antagonist
O=C(CCCCCn1c(=S)[nH]c2cc3c(cc2c1=O)OCO3)N1CCN(Cc2ccccc2)CC1,5.0,2.2,-5.6,-2.7,-2.5,5.3
O=C(CN1CCN(CCOCCO)CC1)N1c2ccccc2Sc2ccc(Cl)cc21,1.4,34.1*,-16.5,-13.5,-32.8,2.1
CC(CNC(=O)c1cc(COc2ccc3ncccc3c2)on1)c1ccccc1 (configuration not stated),25.0,6.4,-11.3,6.3,-17.7,29.8*
CN1CCC2(CC1)N=C(c1ccc(F)cc1)C(=S)N2C(=O)c1ccccc1,2.4,-1.2,6.0,-8.0,-18.8,39.8*
CC[C@]12c3[nH]c4ccc(OC)cc4c3CCN1C(=O)C(CC(=O)NCc1ccc(OC)c(OC)c1)C[C@@H]2C(=O)N1CCN(C(=O)C2CC2)CC1 (some centres not stated),-0.6,29.1*,-11.8,0.8,3.4,-12.9
CN1C(=S)N(c2cccnc2)C(=O)/C1=C\c1ccc(N(C)C)cc1,13.7,11.0,-7.2,59.9*,-20.9,31.3*
Cc1c(Cl)c([N+](=O)[O-])nn1CCCC(=O)Nc1c(C)n(C)n(-c2ccccc2)c1=O,0.5,27.1*,-41.8,-19.1,-30.9,17.1
CN1CCC(=C2c3ccccc3C=Cc3ccccc32)CC1,6.3,99.5*,-18.8,0.8,-18.1,99.0*
COC(=O)[C@@]12C[C@@H](CC(=O)NCc3cccc(C(F)(F)F)c3)C(=O)N(Cc3ccc4c(c3)OCO4)C1=CCC(C)(C)C2,7.2,-7.4,7.4,-0.6,13.5,-15.7
O=C(Nc1ccccc1C(F)(F)F)C(O)(c1ccccc1)C1CCCCC1 (configuration not stated),1.1,-7.1,9.5,-3.1,3.5,10.2
N=C1/C(=C/c2cccn2Cc2ccc(F)cc2)C(=O)N=C2SC=CN12,7.2,-9.1,-3.0,-5.2,-0.8,6.3
CN1CCCC(C#CC(O)(c2ccccc2)c2ccccc2)C1 (configuration not stated),1.2,74.1*,-23.6,-10.8,-19.8,97.9*
CCCCNC(=O)c1[nH]c(C2CCNCC2)nc1-c1cccc(C(F)(F)F)c1,2.1,1.1,-1.1,1.8,1.8,-2.8
O=C(NCc1ccc(F)cc1)NC(=O)c1ccc(Cl)cc1,0.8,4.8,5.6,-4.0,-2.7,6.9
OC[C@@H]1CN(Cc2ccc3c(c2)OCO3)C[C@H](n2cnc3c(NC4CCCC4)ncnc32)O1,4.7,-11.3,-1.9,0.6,-5.7,7.2
N#CCc1ccc(OCCCN2CCC(C(O)(c3ccccc3)c3ccccc3)CC2)cc1,21.6,59.5*,-13.6,-3.3,-23.6,71.1*
CC[N+](C)(C)CCN(Cc1ccc(Cl)cc1)c1ccccn1,0.8,19.1,-15.4,-5.1,-23.4,46.6*
COc1cc(/C=C2\SC(=S)N(CCC(=O)Nc3cccc(O)c3)C2=O)cc(OC)c1OC,18.3,12.7,-11.3,-1.2,-18.3,27.2*
C=CCC(CC=C)(NC(=O)c1ccccc1C)c1ccccc1,-0.3,-20.0,6.7,-3.0,41.0*,-6.1
CCOc1ccc(CN2CCC(Cc3ccccc3)CC2)cc1,0.9,26.5*,-15.6,-20.6,-0.6,4.5
CCOC(=O)Cc1csc(NC(=O)Nc2cccc(Cl)c2)n1,16.8,-0.4,-8.5,5.2,-18.3,28.9*
Cc1ccccc1C(OCCN(C(C)C)C(C)C)c1ccccc1 (configuration not stated),1.6,98.7*,-15.4,-8.5,-18.9,99.2*
C[C@@H]1CCCCO[C@H](CN(C)S(=O)(=O)c2ccccc2)[C@@H](C)CN([C@H](C)CO)C(=O)c2cc(NC(=O)Cc3ccccc3)ccc2O1,0.4,4.0,0.8,-0.2,4.0,3.6
Cc1ccc(C(=O)CCC(=O)Nc2ncccc2C)cc1,1.9,-2.1,19.7,8.1,19.2*,-0.2
O=C(CCNc1cccc(F)c1)c1cccc([N+](=O)[O-])c1,1.5,-14.1,-8.2,-10.0,-9.2,7.8
SMILES,CHRM4 agonist,CHRM4 antagonist,CHRM4 PAM,M5 ag,M5 PAM,CHRM5 antagonist
CCOC(=O)[C@]12CCC=C1N(Cc1ccc(Cl)cc1Cl)C(=O)[C@H](CC(=O)N1CCOCC1)C2,0.4,-11.4,13.8,-1.4,11.1,-9.4
O=C(NC(Nc1nc2ccc([N+](=O)[O-])cc2s1)(C(F)(F)F)C(F)(F)F)c1cccnc1,13.8,7.8,-7.1,9.2,-14.6,25.9
Cc1ccc(CN2CCC(CNC(=O)C3CCCN(c4ncnc5c4nc4n5CCCCC4)C3)CC2)cc1 (configuration not stated),0.9,38.4*,-26.0,-11.5,-1.9,1.5
Cc1cccnc1C(NC(=O)C1CCN(Cc2ccc3ccccc3n2)CC1)c1ccc(Cl)cc1 (configuration not stated),7.5,-7.4,-6.2,-2.4,-9.8,0.0
C[C@@H]1COc2cc(N3CCC[C@H]3CO)ccc2S(=O)(=O)N1,0.8,-23.2,11.1,-1.8,-0.6,-9.4
CC1CCCN(CCC(=O)c2ccccc2)C1 (configuration not stated),1.2,2.2,9.2,4.3,-3.2,1.5
CCC(C#CCN1CCCCC1)(CC)OCCC#N,0.8,25.0,-14.0,-8.2,-22.3,24.1
O=C(O)c1ccccc1-c1ccc(/C=C/c2cc(C(F)(F)F)[nH]c(=O)n2)o1,10.5,1.0,-7.1,43.5*,-6.7,8.7
CC(C)Cn1c(N)c(C(=O)COC(=O)CCc2nc3ccccc3s2)c(=O)n(C)c1=O,23.4,14.2,-21.4,9.3,-35.0,31.9*
N#C/C(=N\Nc1ccccc1)C(N)=S,10.7,-13.7,-4.8,6.9,-1.9,-1.9
C[N+]1(C)CCC(OC(=O)C(O)(c2ccccc2)C2CCCC2)C1 (configuration not stated),0.2,98.9*,-15.9,-1.6,-18.6,98.4*
CC1(C(=O)NS(=O)(=O)c2cccc(OC(F)F)c2)CCN1C(=O)C1CCCCC1 (configuration not stated),0.5,-11.0,4.5,0.9,-2.2,9.9
COCCNc1nc(Nc2ccc(Cl)cc2F)c2sccc2n1,9.9,0.6,-6.0,0.2,-8.9,14.4
COC(=O)c1ccc(NC(=S)NC2CCCCC2C)cc1 (configuration not stated),12.4,-4.9,-9.1,8.3,-19.5,28.8*
COCCN1Cc2cccc(C(=O)Nc3cc(C)cc(C)c3)c2C1=O,1.3,-0.4,-2.4,-6.9,-1.2,-0.6
NC(=O)c1ccsc1NC(=O)CSc1ccccc1F,4.3,5.3,2.9,4.9,0.4,2.2
